{
  "source": "ChEMBL document CHEMBL3351413",
  "about": "“Development of quinone analogues as dynamin GTPase inhibitors” (Eur J Med Chem, 2014)",
  "note": "Active and inactive are the calls of the source. No cut-off for these calls is given here.",
  "data": [
    {"system": "not listed separately", "assay": "Competitive inhibition of phosphatidylserine-stimulated GTPase activity of sheep brain Dynamin 1 expressed in Sf21 cells by Lineweaver-Burk plot method in presence of Mg2+ and GTP", "settings": "Ovis aries", "values": [
      {"smiles": "O=C1C=C(Nc2ccc(CO)cc2)C(=O)C=C1Nc1ccc(CO)cc1", "inhibition": "Active"}
    ]},
    {"biological_target": "T1, Dynamin-2 (Rattus norvegicus) (UniProt P39052)", "T1 sequence (whole entry)": "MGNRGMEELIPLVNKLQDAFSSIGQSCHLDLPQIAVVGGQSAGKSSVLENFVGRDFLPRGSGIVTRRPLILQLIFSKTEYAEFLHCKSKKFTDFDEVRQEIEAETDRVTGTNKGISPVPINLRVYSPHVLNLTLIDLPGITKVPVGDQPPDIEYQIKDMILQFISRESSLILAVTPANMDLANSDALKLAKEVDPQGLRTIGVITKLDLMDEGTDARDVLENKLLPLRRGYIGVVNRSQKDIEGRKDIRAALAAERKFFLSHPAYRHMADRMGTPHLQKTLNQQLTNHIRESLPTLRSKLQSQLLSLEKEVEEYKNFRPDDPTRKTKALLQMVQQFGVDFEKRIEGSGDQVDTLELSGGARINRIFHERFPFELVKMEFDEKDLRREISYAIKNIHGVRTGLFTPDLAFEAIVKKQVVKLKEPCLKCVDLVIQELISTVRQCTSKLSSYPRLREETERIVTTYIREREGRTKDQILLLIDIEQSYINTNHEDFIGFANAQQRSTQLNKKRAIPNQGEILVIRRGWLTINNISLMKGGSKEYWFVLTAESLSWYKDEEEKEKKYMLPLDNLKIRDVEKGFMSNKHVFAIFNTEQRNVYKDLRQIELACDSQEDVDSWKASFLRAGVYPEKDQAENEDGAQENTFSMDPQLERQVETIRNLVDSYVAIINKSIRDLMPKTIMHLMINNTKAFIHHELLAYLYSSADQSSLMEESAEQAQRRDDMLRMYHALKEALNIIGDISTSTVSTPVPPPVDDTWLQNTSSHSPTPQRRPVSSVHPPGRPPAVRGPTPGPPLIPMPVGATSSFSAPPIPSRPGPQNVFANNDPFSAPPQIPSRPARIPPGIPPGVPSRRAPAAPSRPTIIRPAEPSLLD", "assay": "Inhibition of phosphatidylserine-stimulated GTPase activity of recombinant rat Dynamin 2 expressed in Sf21 cells assessed as inhibition of orthophosphate release from GTP up to 300 uM by malachite green method", "settings": "not given", "how_it_was_run": "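His-6-tagged rat dynII from pIEx-6-transfected Sf21 cells (polyethylenimine, DNA:PEI 1:5, 48 h), purified on GST-Amph2-SH3-sepharose. Enzyme at 50 nM final was stimulated with phosphatidylserine liposomes for 90 min. GTP-derived Pi release was read colorimetrically with Malachite Green. Final DMSO was at most 3.3%.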", "values": [
      {"smiles": "O=C1C=C(NCc2ccccc2)C(=O)C=C1NCc1ccccc1", "inhibition": "inactive"}
    ]},
    {"system": "not listed separately", "assay": "Inhibition of phosphatidylserine-stimulated GTPase activity of sheep brain Dynamin 1 expressed in Sf21 cells assessed as inhibition of orthophosphate release from GTP up to 300 uM by malachite green method", "settings": "Ovis aries", "how_it_was_run": "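DynI at 50 nM final was stimulated with phosphatidylserine liposomes for 30 min. Orthophosphate released from GTP was detected colorimetrically by Malachite Green. Compounds came from 30 mM DMSO stocks diluted in 50% DMSO/20 mM Tris-HCl pH 7.4; final DMSO was at most 3.3%.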", "values": [
      {"smiles": "CC(C)CCNC1=CC(=O)C(NCCC(C)C)=CC1=O", "inhibition": "inactive"},
      {"smiles": "CCCCCNC1=CC(=O)C(NCCCCC)=CC1=O", "inhibition": "inactive"},
      {"smiles": "O=C1C=C(NCc2ccc(Cl)cc2)C(=O)C=C1NCc1ccc(Cl)cc1", "inhibition": "inactive"},
      {"smiles": "O=C1C=C(NCc2ccccc2)C(=O)C=C1NCc1ccccc1", "inhibition": "inactive"},
      {"smiles": "O=C1C=C(Nc2cccc(CO)c2)C(=O)C=C1Nc1cccc(CO)c1", "inhibition": "inactive"},
      {"smiles": "Cc1ccccc1NC1=CC(=O)C(Nc2ccccc2C)=CC1=O", "inhibition": "inactive"},
      {"smiles": "O=C1C=C(Nc2ccccc2)C(=O)c2ccccc21", "inhibition": "inactive"},
      {"smiles": "CSCCNC1=CC(=O)C(NCCSC)=CC1=O", "inhibition": "inactive"},
      {"smiles": "O=C1C=C(NCCCCl)C(=O)C=C1NCCCCl", "inhibition": "inactive"},
      {"smiles": "O=C1C=C(NCCCCO)C(=O)C=C1NCCCCO", "inhibition": "inactive"},
      {"smiles": "C=CCNC1=CC(=O)C(NCC=C)=CC1=O", "inhibition": "inactive"},
      {"smiles": "CCCNC1=CC(=O)C(NCCC)=CC1=O", "inhibition": "inactive"},
      {"smiles": "O=C1C=C(NCc2ccc(Br)cc2)C(=O)C=C1NCc1ccc(Br)cc1", "inhibition": "inactive"},
      {"smiles": "CCCCNC1=CC(=O)C(NCCCC)=CC1=O", "inhibition": "inactive"},
      {"smiles": "O=C1C=C(NCCc2ccccc2)C(=O)C=C1NCCc1ccccc1", "inhibition": "inactive"},
      {"smiles": "O=C(O)c1ccc(NC2=CC(=O)c3ccccc3C2=O)cc1", "inhibition": "inactive"},
      {"smiles": "COc1ccccc1NC1=CC(=O)C(Nc2ccccc2OC)=CC1=O", "inhibition": "inactive"},
      {"smiles": "O=C1C=C(NCCCO)C(=O)c2ccccc21", "inhibition": "inactive"},
      {"smiles": "O=C1C=C(NCc2cccnc2)C(=O)C=C1NCc1cccnc1", "inhibition": "inactive"},
      {"smiles": "COCCNC1=CC(=O)C(NCCOC)=CC1=O", "inhibition": "inactive"},
      {"smiles": "O=C1C=C(NCc2ccccc2)C(=O)c2ccccc21", "inhibition": "inactive"},
      {"smiles": "Cc1ccc(CNC2=CC(=O)C(NCc3ccc(C)cc3)=CC2=O)cc1", "inhibition": "inactive"},
      {"smiles": "O=C1C=C(NCCO)C(=O)c2ccccc21", "inhibition": "inactive"},
      {"smiles": "CCNC1=CC(=O)C(NCC)=CC1=O", "inhibition": "inactive"},
      {"smiles": "O=C1C=C(NCc2ccc(F)cc2)C(=O)C=C1NCc1ccc(F)cc1", "inhibition": "inactive"},
      {"smiles": "O=C1C=C(Nc2ccccc2)C(=O)C=C1Nc1ccccc1", "inhibition": "inactive"},
      {"smiles": "COCCCNC1=CC(=O)C(NCCCOC)=CC1=O", "inhibition": "inactive"},
      {"smiles": "O=C(O)c1cccc(NC2=CC(=O)c3ccccc3C2=O)c1", "inhibition": "inactive"},
      {"smiles": "O=C1C=C(NCCCO)C(=O)C=C1NCCCO", "inhibition": "inactive"},
      {"smiles": "COc1ccc(CNC2=CC(=O)c3ccccc3C2=O)cc1", "inhibition": "inactive"}
    ]},
    {"biological_target": "T2, Dynamin-2 (Rattus norvegicus, UniProt P39052)", "T2 sequence (P39052 whole entry)": "T1 sequence (whole entry)", "assay": "Inhibition of phosphatidylserine-stimulated GTPase activity of recombinant rat Dynamin 2 expressed in Sf21 cells assessed as inhibition of orthophosphate release from GTP by malachite green method", "settings": "not given", "how_it_was_run": "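His-6-tagged rat dynII expressed in Sf21 cells after polyethylenimine transfection (48 h), purified on GST-Amph2-SH3-sepharose. Enzyme at 50 nM, stimulated with phosphatidylserine liposomes for 90 min. Pi release from GTP read colorimetrically with malachite green. Final DMSO at most 3.3%.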", "units": {"IC50": "µM"}, "values": [
      {"smiles": "O=C1C=C(Nc2ccc(C(=O)O)cc2)C(=O)C=C1Nc1ccc(C(=O)O)cc1", "IC50": 9.1},
      {"smiles": "O=C1C=C(Nc2ccc(O)cc2)C(=O)C=C1Nc1ccc(O)cc1", "IC50": 23.6},
      {"smiles": "O=C1C=C(Nc2cccc(C(=O)O)c2)C(=O)C=C1Nc1cccc(C(=O)O)c1", "IC50": 14.7},
      {"smiles": "O=C1C=C(Nc2cccc(O)c2)C(=O)C=C1Nc1cccc(O)c1", "IC50": 43.7}
    ]},
    {"system": "not listed separately", "assay": "Inhibition of phosphatidylserine-stimulated GTPase activity of sheep brain Dynamin 1 expressed in Sf21 cells assessed as inhibition of orthophosphate release from GTP by malachite green method", "parameters": "species or system Ovis aries", "settings": "not given", "how_it_was_run": "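DynI at 50 nM, stimulated with phosphatidylserine liposomes for 30 min. Pi release from GTP detected colorimetrically by malachite green. Compounds diluted from DMSO stocks, final DMSO at most 3.3%.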", "units": {"IC50": "µM"}, "values": [
      {"smiles": "O=C1C=C(NCCCBr)C(=O)C=C1NCCCBr", "IC50": 58},
      {"smiles": "COc1ccc(CNC2=CC(=O)C(NCc3ccc(OC)cc3)=CC2=O)cc1", "IC50": 170},
      {"smiles": "O=C1C=C(Nc2ccc(C(=O)O)cc2)C(=O)C=C1Nc1ccc(C(=O)O)cc1", "IC50": 10.6},
      {"smiles": "O=C1C=C(Nc2ccc(O)cc2)C(=O)C=C1Nc1ccc(O)cc1", "IC50": 11.1},
      {"smiles": "O=C1C=C(Nc2ccccc2Br)C(=O)C=C1Nc1ccccc1Br", "IC50": 387},
      {"smiles": "O=C1C=C(NCc2ccccc2)C(=O)C=C1NCc1ccccc1", "IC50": 273},
      {"smiles": "COc1ccc(NC2=CC(=O)C(Nc3ccc(OC)cc3)=CC2=O)cc1", "IC50": "> 300"},
      {"smiles": "CCCCCCNC1=CC(=O)C(NCCCCCC)=CC1=O", "IC50": "> 300"},
      {"smiles": "O=C1C=C(NCCO)C(=O)C=C1NCCO", "IC50": 116},
      {"smiles": "O=C1C=C(Nc2cccc(C(=O)O)c2)C(=O)C=C1Nc1cccc(C(=O)O)c1", "IC50": 25.4},
      {"smiles": "O=C1C=C(Nc2ccc(CO)cc2)C(=O)c2ccccc21", "IC50": 29.5},
      {"smiles": "O=C(O)c1ccccc1NC1=CC(=O)c2ccccc2C1=O", "IC50": 314},
      {"smiles": "O=C1C=C(Nc2ccc(CO)cc2)C(=O)C=C1Nc1ccc(CO)cc1", "IC50": 21.5},
      {"smiles": "O=C1C=C(Nc2ccccc2C(=O)O)C(=O)C=C1Nc1ccccc1C(=O)O", "IC50": 50.2},
      {"smiles": "O=C1C=C(Nc2cccc(CO)c2)C(=O)c2ccccc21", "IC50": 30.3},
      {"smiles": "O=C1C=C(Nc2ccccc2CO)C(=O)C=C1Nc1ccccc1CO", "IC50": "> 300"},
      {"smiles": "O=C1C=C(NCc2ccc(O)cc2)C(=O)c2ccccc21", "IC50": 150},
      {"smiles": "O=C1C=C(NCc2ccc(O)cc2)C(=O)C=C1NCc1ccc(O)cc1", "IC50": 112},
      {"smiles": "O=C1C=C(Nc2ccc(O)cc2)C(=O)c2ccccc21", "IC50": 22.4},
      {"smiles": "COc1cccc(NC2=CC(=O)C(Nc3cccc(OC)c3)=CC2=O)c1", "IC50": "> 300"},
      {"smiles": "CN(C)CCNC1=CC(=O)C(NCCN(C)C)=CC1=O", "IC50": "> 300"},
      {"smiles": "O=C1C=C(Nc2cccc(O)c2)C(=O)c2ccccc21", "IC50": 109},
      {"smiles": "O=C1C=C(NCc2ccc(C(=O)O)cc2)C(=O)C=C1NCc1ccc(C(=O)O)cc1", "IC50": 29},
      {"smiles": "O=C1C=C(Nc2cccc(O)c2)C(=O)C=C1Nc1cccc(O)c1", "IC50": 57.9}
    ]},
    {"biological_target": "T3, Dynamin-1 (Homo sapiens) (UniProt Q05193)", "T3 sequence (whole entry)": "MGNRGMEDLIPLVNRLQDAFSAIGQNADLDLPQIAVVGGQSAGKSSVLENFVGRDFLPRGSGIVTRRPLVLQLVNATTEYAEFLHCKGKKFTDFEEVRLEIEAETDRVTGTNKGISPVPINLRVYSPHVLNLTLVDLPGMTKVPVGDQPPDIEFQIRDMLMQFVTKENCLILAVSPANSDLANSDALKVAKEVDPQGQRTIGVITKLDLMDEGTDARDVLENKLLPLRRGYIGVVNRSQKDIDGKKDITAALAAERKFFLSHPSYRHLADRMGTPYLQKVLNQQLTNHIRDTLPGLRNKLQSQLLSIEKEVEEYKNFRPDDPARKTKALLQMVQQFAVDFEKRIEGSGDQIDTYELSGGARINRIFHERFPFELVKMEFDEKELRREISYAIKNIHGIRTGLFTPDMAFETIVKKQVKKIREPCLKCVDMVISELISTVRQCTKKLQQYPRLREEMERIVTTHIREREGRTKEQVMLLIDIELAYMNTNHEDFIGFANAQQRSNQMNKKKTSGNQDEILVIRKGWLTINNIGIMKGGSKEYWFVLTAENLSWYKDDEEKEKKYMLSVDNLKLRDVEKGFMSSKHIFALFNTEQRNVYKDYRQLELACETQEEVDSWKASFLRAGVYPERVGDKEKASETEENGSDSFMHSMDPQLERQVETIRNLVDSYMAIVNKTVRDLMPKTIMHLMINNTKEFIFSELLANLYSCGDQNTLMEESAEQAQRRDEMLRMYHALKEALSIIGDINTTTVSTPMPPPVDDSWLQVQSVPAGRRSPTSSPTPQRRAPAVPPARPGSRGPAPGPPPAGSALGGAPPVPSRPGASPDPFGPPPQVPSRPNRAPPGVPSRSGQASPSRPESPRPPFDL", "assay": "Inhibition of Dynamin 1 in serum-starved human U2OS cells assessed as inhibition of clathrin-mediated Alexa-495-cojugated transferrin uptake pretreated up to 300 uM for 30 mins by high-content imaging method", "assay_type": "cell-based", "settings": "not given", "how_it_was_run": "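U2OS cells plated on fibronectin-coated glass to 70–80% confluency and serum-starved overnight (16 h). Pretreated with compound or 1% DMSO vehicle for 30 min, then given fluorescent transferrin for 8 min at 37 °C.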", "values": [
      {"smiles": "O=C1C=C(Nc2cccc(O)c2)C(=O)C=C1Nc1cccc(O)c1", "inhibition": "inactive"}
    ]}
  ]
}
